Measurements: ChEMBL document CHEMBL1157020, “Antihyperglycemic activity of naphthylchalcones” (2010)
Calls of active or inactive are those of the source. The rule behind the calls is not given here.

Tests used:
[1] = tested on: Rattus norvegicus; experiment: Antidiabetic activity in hyperglycemic normal Wistar rat assessed as reduction of serum glucose level at 10 mg/kg, po after 15 mins by glucose oxidase method relative to control; assay type: functional; set-up: scale not given: the % may be the effect or the level left
Method in brief: (§1)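 Male Wistar rats (180–210 g), fasted 16 h, given glucose 4 g/kg (8.9 M) plus compound 10 mg/kg in corn oil by oral gavage (0.5 mL); vehicle-treated and glucose-only controls. Tail-vein blood centrifuged, serum glucose by glucose oxidase before and at 15, 30, 60, 180 min. Lowering expressed versus hyperglycemic control; mean ± S.E.M., n = 8.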

[2] = tested on: Rattus norvegicus; experiment: Antidiabetic activity in hyperglycemic normal Wistar rat assessed as reduction of serum glucose level at 10 mg/kg, po after 60 mins by glucose oxidase method relative to control; assay type: functional; set-up: scale not given: the % may be the effect or the level left; method in brief: as §1
[3] = tested on: Rattus norvegicus; experiment: Antidiabetic activity in hyperglycemic normal Wistar rat assessed as reduction of serum glucose level at 10 mg/kg, po after 30 mins by glucose oxidase method relative to control; assay type: functional; set-up: scale not given: the % may be the effect or the level left; method in brief: as §1
[4] = tested on: Rattus norvegicus; experiment: Antidiabetic activity in hyperglycemic normal Wistar rat assessed as potentiation of glucose-induced serum insulin level at 10 mg/kg, po after 60 mins by ELISA relative control; assay type: functional
Method in brief: (§2)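 Male Wistar rats (180–210 g), fasted 16 h, orally loaded with glucose 4 g/kg plus compound 10 mg/kg in corn oil by gavage; euglycemic and hyperglycemic control groups. Serum insulin by rat insulin ELISA (range 0.2–10 ng/mL; intra/inter-assay CV 3.22/6.95), absorbance 450 nm against standard curve. Increase versus hyperglycemic control at matched times; mean ± SEM, n = 8.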

[5] = tested on: Rattus norvegicus; experiment: Antidiabetic activity in hyperglycemic normal Wistar rat assessed as potentiation of glucose-induced serum insulin level at 10 mg/kg, po by ELISA relative control; assay type: functional, organism-based; set-up: dose 10 mg/kg; method in brief: as §2
[6] = tested on: Rattus norvegicus; experiment: Antidiabetic activity in hyperglycemic normal Wistar rat assessed as potentiation of glucose-induced serum insulin level at 10 mg/kg, po after 30 mins by ELISA relative control; assay type: functional; method in brief: as §2
[7] = tested on: Rattus norvegicus; experiment: Antidiabetic activity in hyperglycemic normal Wistar rat assessed as reduction of serum glucose level at 10 mg/kg, po up to 180 mins by glucose oxidase method; assay type: functional, organism-based; set-up: dose 10 mg/kg; method in brief: as §1

Row | SMILES | Activity [1] | Activity [3] | Activity [7] | further results
1 | O=C(/C=C/c1ccc2ccccc2c1)c1ccc([N+](=O)[O-])cc1 | 22% | 25% | – | Activity [2]: 19%; Activity [4]: 104%; Activity [5]: Dose-dependent effect; Activity [6]: 27%
2 | O=C(/C=C/c1ccc2ccccc2c1)c1ccccc1 | – | – | inactive | –
3 | O=C(/C=C/c1cccc2ccccc12)c1ccc([N+](=O)[O-])cc1 | 17% | 21% | – | –
4 | O=C(/C=C/c1cccc([N+](=O)[O-])c1)c1ccc2ccccc2c1 | – | – | Active | Activity [4]: 88%; Activity [5]: Dose-dependent effect; Activity [6]: 48%
5 | O=C(/C=C/c1ccc2ccccc2c1)c1cccc([N+](=O)[O-])c1 | 24% | 25% | – | Activity [2]: 14%
6 | O=C(/C=C/c1ccc2ccccc2c1)c1ccc2ccccc2c1 | – | – | inactive | –
7 | O=C(/C=C/c1ccc2ccccc2c1)c1ccccc1[N+](=O)[O-] | – | – | inactive | –
8 | O=C(/C=C/c1cccc2ccccc12)c1cccc([N+](=O)[O-])c1 | 18% | 32% | – | –
9 | O=C(/C=C/c1ccc([N+](=O)[O-])cc1)c1ccc2ccccc2c1 | – | – | inactive | –
